Assay results as given in ChEMBL document CHEMBL1130143, “Probes for narcotic receptor-mediated phenomena. 25. Synthesis and evaluation of N-alkyl-substituted (alpha-piperazinylbenzyl)benzamides as novel, highly selective delta opioid receptor agonists” (J Med Chem, 1997).

How the values were obtained:
Mu-type opioid receptor [1] = biological target: Mu-type opioid receptor (Rattus norvegicus, UniProt P33535); experiment: Binding affinity for Opioid receptor mu 1 by the inhibition of binding of [3H]DAMGO in rat brain membranes.; type: cell membranes
Summary of the method: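 Rat brain membranes with [³H]DAMGO at 1-3 nM, incubated 4 h at 25 °C in 50 mM Tris-HCl pH 7.4 plus protease inhibitor cocktail. Nonspecific binding measured with 20 μM levallorphan. Radioligand displaced by nine drug concentrations, in two runs. Drugs diluted in 10 mM Tris-HCl pH 7.4 containing 1 mg/mL BSA. IC50 reported.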

[2] = biological target: T1, Delta-type opioid receptor (Rattus norvegicus, UniProt P33533); experiment: Binding affinity for Opioid receptor delta 1 by the inhibition of binding of [3H]DADAL in rat brain membranes.; type: cell membranes
Summary of the method: (§1)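 Rat brain membranes labelled with [³H]DADLE at 1.7-2.5 nM. Incubation 3-4 h at 25 °C in Tris-HCl pH 7.4 with 100 mM choline chloride, 3 mM MnCl₂, protease inhibitor cocktail and 100 nM DAMGO to block μ sites. Nonspecific binding defined with 20 μM levallorphan. Nine test concentrations, run twice. IC50 reported.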

[3] = biological target: Opioid receptors; mu & delta (Rattus norvegicus) (UniProt P33533+P33535); experiment: Binding affinity ratio on mu opioid receptor( rat brain membranes) with respect to delta opioid receptor (rat brain membranes)
Summary of the method: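 Ratio of IC50 from [³H]DAMGO binding to rat brain membranes over IC50 from [³H]DADLE binding to rat brain membranes (μ sites blocked with 100 nM DAMGO). Both assays run at 25 °C in Tris-HCl pH 7.4, nine concentrations, run twice.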

[4] = biological target: Kappa-type opioid receptor (Cavia porcellus, UniProt P41144); experiment: Binding affinity for Opioid receptor kappa 1 by the inhibition of binding of [3H]U-69593 in guinea pig brain membranes.; type: cell membranes
Summary of the method: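 Guinea pig brain membranes, first depleted of μ and δ sites by pretreatment with irreversible ligands BIT and FIT. Nonspecific binding from 1 μM U69,593. Nine concentrations, run twice. IC50 reported.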

Cavia porcellus = species on record: Cavia porcellus; experiment: Binding affinity ratio of kappa opioid receptor (guinea pig brain membranes) with respect to delta opioid receptor( rat brain membranes); type: cell membranes; details: Membrane
Summary of the method: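 Ratio of IC50 from [³H]U69,593 binding to μ/δ-depleted guinea pig brain membranes over IC50 from [³H]DADLE binding to rat brain membranes (μ sites blocked with 100 nM DAMGO). Both assays run at 25 °C in Tris-HCl pH 7.4, nine concentrations, run twice.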

[5] = biological target: Opioid receptors; mu & delta (Homo sapiens) (UniProt P41143+P35372); experiment: Relative binding affinity to mu and delta opioid receptors; type: protein assay
[6] = biological target: Delta-type opioid receptor (Homo sapiens, UniProt P41143); experiment: Binding affinity for Opioid receptor delta 1 by the inhibition of binding of [3H]-p-DPDPE human cloned receptors.
Summary of the method: (§2)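 Crude membranes from CHO cells stably expressing human δ receptor, with 0.75 nM [³H]-p-Cl-DPDPE. Samples incubated 3 h at 25 °C; nonspecific binding from 10 μM naltrexone; 10 inhibitor concentrations, with totals in duplicate. Filtered on PEI-treated glass-fiber filters, washed with cold saline, scintillation counted. IC50 by nonlinear regression.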

Mu-type opioid receptor [7] = biological target: Mu-type opioid receptor (Homo sapiens, UniProt P35372); experiment: Binding affinity for micro receptors by the inhibition of binding of [3H]DAMGO to Opioid receptor mu 1 in human cloned receptors.
Summary of the method: as §2, with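 “B82 mouse fibroblasts” for “CHO cells”, “μ” for “δ”, “1.0” for “0.75”, “[³H]DAMGO.” for “[³H]-p-Cl-DPDPE.”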

[8] = biological target: T1, Delta-type opioid receptor; experiment: Binding affinity for Opioid receptor delta 1 as inhibition of [3H]DADAL binding to rat brain membranes; type: cell membranes, Membrane; summary of the method: as §1

Chain of Kappa-type opioid receptor (P41144 whole entry): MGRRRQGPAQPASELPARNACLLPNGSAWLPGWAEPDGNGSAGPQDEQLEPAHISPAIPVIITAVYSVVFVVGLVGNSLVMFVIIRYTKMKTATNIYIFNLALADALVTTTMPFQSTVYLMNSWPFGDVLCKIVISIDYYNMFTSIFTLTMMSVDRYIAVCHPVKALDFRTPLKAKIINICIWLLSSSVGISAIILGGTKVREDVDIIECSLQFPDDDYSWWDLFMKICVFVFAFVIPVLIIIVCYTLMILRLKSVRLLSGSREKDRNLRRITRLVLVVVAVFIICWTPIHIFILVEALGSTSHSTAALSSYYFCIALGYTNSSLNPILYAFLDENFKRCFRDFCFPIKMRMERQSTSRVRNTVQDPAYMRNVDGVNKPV
Chain of Mu-type opioid receptor (Rattus norvegicus, UniProt P33535) (P33535 whole entry): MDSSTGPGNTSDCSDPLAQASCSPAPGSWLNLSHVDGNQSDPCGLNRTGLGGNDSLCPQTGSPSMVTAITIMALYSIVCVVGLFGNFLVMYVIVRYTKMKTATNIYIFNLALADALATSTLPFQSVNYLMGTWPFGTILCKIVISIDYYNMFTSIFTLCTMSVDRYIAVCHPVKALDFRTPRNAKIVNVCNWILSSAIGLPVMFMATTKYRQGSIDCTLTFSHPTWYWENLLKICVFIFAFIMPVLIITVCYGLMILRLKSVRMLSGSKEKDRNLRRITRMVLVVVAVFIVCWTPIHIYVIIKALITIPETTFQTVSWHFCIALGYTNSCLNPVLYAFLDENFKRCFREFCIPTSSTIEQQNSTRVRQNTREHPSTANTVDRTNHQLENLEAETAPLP
T1 sequence (P33533 whole entry): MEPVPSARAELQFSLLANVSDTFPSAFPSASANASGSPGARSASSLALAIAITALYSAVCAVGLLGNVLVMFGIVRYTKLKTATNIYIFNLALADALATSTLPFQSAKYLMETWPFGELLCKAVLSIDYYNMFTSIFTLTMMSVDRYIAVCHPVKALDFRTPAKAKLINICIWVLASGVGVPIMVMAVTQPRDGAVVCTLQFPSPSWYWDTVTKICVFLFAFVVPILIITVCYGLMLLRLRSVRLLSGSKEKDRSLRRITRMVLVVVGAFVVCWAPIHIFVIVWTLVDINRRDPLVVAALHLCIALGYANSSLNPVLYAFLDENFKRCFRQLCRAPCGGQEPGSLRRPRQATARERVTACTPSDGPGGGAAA
Chain of Opioid receptors; mu & delta (Rattus norvegicus) (P33533 whole entry, looked up): as the sequence (P33533 whole entry) above
Chain of Opioid receptors; mu & delta (Rattus norvegicus) (P33535 whole entry, looked up): as the sequence (P33535 whole entry) above
Chain of Delta-type opioid receptor (Homo sapiens, UniProt P41143) (P41143 whole entry): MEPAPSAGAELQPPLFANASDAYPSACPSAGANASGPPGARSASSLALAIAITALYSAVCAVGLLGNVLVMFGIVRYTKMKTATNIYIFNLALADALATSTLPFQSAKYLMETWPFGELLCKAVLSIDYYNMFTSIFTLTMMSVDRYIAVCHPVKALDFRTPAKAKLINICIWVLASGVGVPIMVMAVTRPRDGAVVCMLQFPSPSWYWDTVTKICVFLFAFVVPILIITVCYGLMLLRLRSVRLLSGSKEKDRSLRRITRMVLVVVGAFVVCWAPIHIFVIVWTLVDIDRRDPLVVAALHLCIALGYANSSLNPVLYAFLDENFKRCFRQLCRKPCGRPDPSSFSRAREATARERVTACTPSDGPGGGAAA
Chain of Opioid receptors; mu & delta (Homo sapiens) (P35372 whole entry, looked up): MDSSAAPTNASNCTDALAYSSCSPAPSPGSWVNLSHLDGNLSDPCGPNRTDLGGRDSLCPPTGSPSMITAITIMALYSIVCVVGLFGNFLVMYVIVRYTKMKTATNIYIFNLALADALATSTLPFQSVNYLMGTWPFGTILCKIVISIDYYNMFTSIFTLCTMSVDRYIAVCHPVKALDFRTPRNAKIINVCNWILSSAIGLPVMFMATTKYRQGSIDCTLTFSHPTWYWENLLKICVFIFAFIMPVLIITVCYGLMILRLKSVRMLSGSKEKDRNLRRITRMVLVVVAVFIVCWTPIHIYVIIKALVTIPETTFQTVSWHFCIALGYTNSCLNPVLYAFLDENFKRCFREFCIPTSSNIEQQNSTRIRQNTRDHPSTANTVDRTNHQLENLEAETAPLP
Chain of Opioid receptors; mu & delta (Homo sapiens) (P41143 whole entry, looked up): as the sequence (P41143 whole entry) above
Chain of Mu-type opioid receptor (Homo sapiens, UniProt P35372) (P35372 whole entry): as the sequence (P35372 whole entry, looked up) above

C=CCN1C[C@H](C)N([C@@H](c2ccc(C(=O)N3CCCCCC3)cc2)c2cccc(OC)c2)C[C@H]1C
IC50 (Mu-type opioid receptor [1]): > 2.5 µM
IC50 [2]: 0.124 µM
Ratio [3]: > 20
IC50 [4]: > 2.5 µM
Ratio (Cavia porcellus): > 81

C=CCN1C[C@H](C)N([C@H](c2ccc(C(=O)N3CCCCCC3)cc2)c2cccc(OC)c2)C[C@H]1C
IC50 (Mu-type opioid receptor [1]): > 2.5 µM
IC50 [2]: 0.0082 µM
Mu/delta ratio [5]: 344
IC50 [6]: 0.013 µM
Ratio [3]: > 305
IC50 (Mu-type opioid receptor [7]): 4.47 µM
IC50 [4]: > 10 µM
Ratio (Cavia porcellus): > 1220

C=CCN1C[C@H](C)N([C@H](c2ccc(C(=O)N3CCCC3)cc2)c2cccc(OC)c2)C[C@H]1C
IC50 (Mu-type opioid receptor [1]): > 2.5 µM
IC50 [2]: 0.0181 µM
Mu/delta ratio [5]: 233
IC50 [6]: 0.0266 µM
Ratio [3]: > 138
IC50 (Mu-type opioid receptor [7]): 6.19 µM
IC50 [4]: > 10 µM
Ratio (Cavia porcellus): > 552

C=CCN1C[C@H](C)N([C@@H](c2ccc(C(=O)N(CC)CCCC)cc2)c2cccc(OC)c2)C[C@H]1C
IC50 (Mu-type opioid receptor [1]): 5.88 µM
IC50 [2]: 0.151 µM
Ratio [3]: 39
IC50 [4]: > 10 µM
Ratio (Cavia porcellus): > 66

C=CCN1C[C@H](C)N([C@H](c2ccc(C(=O)NCC)cc2)c2cccc(OC)c2)C[C@H]1C
IC50 (Mu-type opioid receptor [1]): 0.242 µM
Ratio [3]: 1.6
IC50 [4]: 0.345 µM
IC50 [8]: 0.15 µM
Ratio (Cavia porcellus): 2.3

C=CCN1C[C@H](C)N([C@H](c2ccc(C(=O)NC(C)(C)C)cc2)c2cccc(OC)c2)C[C@H]1C
IC50 (Mu-type opioid receptor [1]): > 2.5 µM
IC50 [2]: 0.281 µM
Ratio [3]: > 8.9
IC50 [4]: > 2.5 µM
Ratio (Cavia porcellus): > 8.9

C=CCN1C[C@H](C)N([C@@H](c2ccc(C(=O)N(CCCC)CCCC)cc2)c2cccc(OC)c2)C[C@H]1C
IC50 (Mu-type opioid receptor [1]): > 2.5 µM
IC50 [2]: 0.129 µM
Ratio [3]: > 5.5
IC50 [4]: > 2.5 µM
Ratio (Cavia porcellus): > 5.5

C=CCN1C[C@H](C)N([C@@H](c2ccc(C(=O)N3CCCC3)cc2)c2cccc(OC)c2)C[C@H]1C
IC50 (Mu-type opioid receptor [1]): > 2.5 µM
IC50 [2]: 0.265 µM
Ratio [3]: > 9.4
IC50 [4]: > 10 µM
Ratio (Cavia porcellus): > 38

C=CCN1C[C@H](C)N([C@@H](c2ccc(C(=O)N(C(C)C)C(C)C)cc2)c2cccc(OC)c2)C[C@H]1C
IC50 (Mu-type opioid receptor [1]): > 2.5 µM
IC50 [2]: 0.344 µM
Ratio [3]: > 7.3
IC50 [4]: > 2.5 µM
Ratio (Cavia porcellus): > 7.3

C=CCN1C[C@H](C)N([C@H](c2ccc(C(=O)N(CC)CC)cc2)c2cccc(OC)c2)C[C@H]1C [SNC-80]
IC50 [4]: 7.07 µM

C=CCN1C[C@H](C)N([C@H](c2ccc(C(=O)N(C)C)cc2)c2cccc(OC)c2)C[C@H]1C
IC50 (Mu-type opioid receptor [1]): 3.26 µM
IC50 [2]: 0.0048 µM
Mu/delta ratio [5]: 540
IC50 [6]: 0.018 µM
Ratio [3]: 679
IC50 (Mu-type opioid receptor [7]): 9.72 µM
IC50 [4]: > 10 µM
Ratio (Cavia porcellus): > 2080

C=CCN1C[C@H](C)N([C@H](c2ccc(C(=O)N(CCCC)CCCC)cc2)c2cccc(OC)c2)C[C@H]1C
IC50 (Mu-type opioid receptor [1]): > 2.5 µM
IC50 [2]: 0.0345 µM
Ratio [3]: > 71
IC50 [4]: > 2.5 µM
Ratio (Cavia porcellus): > 71

C=CCN1C[C@H](C)N([C@H](c2ccc(C(=O)N3CCCCC3)cc2)c2cccc(OC)c2)C[C@H]1C
IC50 (Mu-type opioid receptor [1]): > 2.5 µM
IC50 [2]: 0.0146 µM
Mu/delta ratio [5]: 158
IC50 [6]: 0.038 µM
Ratio [3]: > 171
IC50 (Mu-type opioid receptor [7]): 6 µM
IC50 [4]: > 10 µM
Ratio (Cavia porcellus): > 684

C=CCN1C[C@H](C)N([C@H](c2ccc(C(=O)N(CCC)CCC)cc2)c2cccc(OC)c2)C[C@H]1C
IC50 (Mu-type opioid receptor [1]): 3.99 µM
IC50 [2]: 0.0131 µM
Mu/delta ratio [5]: 811
IC50 [6]: 0.0075 µM
Ratio [3]: 305
IC50 (Mu-type opioid receptor [7]): 6.08 µM
IC50 [4]: > 10 µM
Ratio (Cavia porcellus): > 763

C=CCN1C[C@H](C)N([C@H](c2ccc(C(=O)N(C)CC)cc2)c2cccc(OC)c2)C[C@H]1C
IC50 (Mu-type opioid receptor [1]): 7.37 µM
IC50 [2]: 0.0042 µM
Mu/delta ratio [5]: 1510
IC50 [6]: 0.008 µM
Ratio [3]: 1760
IC50 (Mu-type opioid receptor [7]): 12.1 µM
IC50 [4]: > 10 µM
Ratio (Cavia porcellus): > 2380

C=CCN1C[C@H](C)N([C@H](c2ccc(C(=O)N(CC)CCCC)cc2)c2cccc(OC)c2)C[C@H]1C
IC50 (Mu-type opioid receptor [1]): 1.89 µM
IC50 [2]: 0.0066 µM
Mu/delta ratio [5]: 327
IC50 [6]: 0.0102 µM
Ratio [3]: 286
IC50 (Mu-type opioid receptor [7]): 3.34 µM
IC50 [4]: > 10 µM
Ratio (Cavia porcellus): > 1520

C=CCN1C[C@H](C)N([C@@H](c2ccc(C(=O)N(C)C)cc2)c2cccc(OC)c2)C[C@H]1C
IC50 (Mu-type opioid receptor [1]): > 2.5 µM
IC50 [2]: 0.234 µM
Ratio [3]: > 11
IC50 [4]: > 2.5 µM
Ratio (Cavia porcellus): > 11

C=CCN1C[C@H](C)N([C@@H](c2ccc(C(=O)N3CCCCC3)cc2)c2cccc(OC)c2)C[C@H]1C
IC50 (Mu-type opioid receptor [1]): > 2.5 µM
IC50 [2]: 0.45 µM
Ratio [3]: > 5.5
IC50 [4]: > 10 µM
Ratio (Cavia porcellus): > 22

C=CCN1C[C@H](C)N([C@H](c2ccc(C(=O)N(C(C)C)C(C)C)cc2)c2cccc(OC)c2)C[C@H]1C
IC50 (Mu-type opioid receptor [1]): > 2.5 µM
IC50 [2]: 0.0071 µM
Mu/delta ratio [5]: 1370
IC50 [6]: 0.005 µM
Ratio [3]: > 352
IC50 (Mu-type opioid receptor [7]): 6.84 µM
IC50 [4]: > 2.5 µM
Ratio (Cavia porcellus): > 352

C=CCN1C[C@H](C)N([C@@H](c2ccc(C(=O)NCC)cc2)c2cccc(OC)c2)C[C@H]1C
IC50 (Mu-type opioid receptor [1]): 0.169 µM
IC50 [2]: 0.0344 µM
Ratio [3]: 4.9
IC50 [4]: 1.63 µM
Ratio (Cavia porcellus): 48

C=CCN1C[C@H](C)N([C@@H](c2ccc(C(=O)N(CCC)CCC)cc2)c2cccc(OC)c2)C[C@H]1C
IC50 (Mu-type opioid receptor [1]): 4.34 µM
IC50 [2]: 0.153 µM
Ratio [3]: 28
IC50 [4]: > 10 µM
Ratio (Cavia porcellus): > 65

C=CCN1C[C@H](C)N([C@@H](c2ccc(C(N)=O)cc2)c2cccc(OC)c2)C[C@H]1C
IC50 (Mu-type opioid receptor [1]): > 2.5 µM
IC50 [2]: 0.389 µM
Ratio [3]: > 6.4
IC50 [4]: > 2.5 µM
Ratio (Cavia porcellus): > 6.4

C=CCN1C[C@H](C)N([C@@H](c2ccc(C(=O)N(C)CC)cc2)c2cccc(OC)c2)C[C@H]1C
IC50 (Mu-type opioid receptor [1]): > 2.5 µM
IC50 [2]: 0.0606 µM
Ratio [3]: > 41
IC50 [4]: > 2.5 µM
Ratio (Cavia porcellus): > 41

C=CCN1C[C@H](C)N([C@H](c2ccc(C(N)=O)cc2)c2cccc(OC)c2)C[C@H]1C
IC50 (Mu-type opioid receptor [1]): > 2.5 µM
IC50 [2]: 0.451 µM
Ratio [3]: > 5.5
IC50 [4]: > 2.5 µM
Ratio (Cavia porcellus): > 5.5

C=CCN1C[C@H](C)N([C@H](c2ccc(C(=O)NC(CC)CC)cc2)c2cccc(OC)c2)C[C@H]1C
IC50 (Mu-type opioid receptor [1]): > 2.5 µM
IC50 [2]: 0.176 µM
Ratio [3]: > 14
IC50 [4]: > 2.5 µM
Ratio (Cavia porcellus): > 14
